Columns and labels:
Conditions in all cases: stereoisomer not certain
[1] = biological target: T1, OR2L13 (Homo sapiens) (UniProt Q8N349)
T1 sequence (whole entry): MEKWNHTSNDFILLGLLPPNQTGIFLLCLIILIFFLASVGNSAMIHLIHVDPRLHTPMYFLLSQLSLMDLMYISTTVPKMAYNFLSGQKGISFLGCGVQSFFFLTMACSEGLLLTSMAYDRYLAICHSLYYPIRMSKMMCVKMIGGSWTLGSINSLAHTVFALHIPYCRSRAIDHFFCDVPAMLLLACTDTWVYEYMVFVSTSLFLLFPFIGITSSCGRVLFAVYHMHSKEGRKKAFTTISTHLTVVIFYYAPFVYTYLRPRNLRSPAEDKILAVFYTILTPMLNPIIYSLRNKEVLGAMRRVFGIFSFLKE
Method in brief: (§1)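 Assay methods differ from source to source, frequently being transient luciferase assays in mammalian cell lines. For each receptor–molecule pair, the label responsive (active) applies when the original authors judged the measured signal statistically different from baseline, and non-responsive (inactive) applies otherwise.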

[2] = biological target: T2, OR2L2 (Homo sapiens) (UniProt Q8NH16)
T2 sequence (whole entry): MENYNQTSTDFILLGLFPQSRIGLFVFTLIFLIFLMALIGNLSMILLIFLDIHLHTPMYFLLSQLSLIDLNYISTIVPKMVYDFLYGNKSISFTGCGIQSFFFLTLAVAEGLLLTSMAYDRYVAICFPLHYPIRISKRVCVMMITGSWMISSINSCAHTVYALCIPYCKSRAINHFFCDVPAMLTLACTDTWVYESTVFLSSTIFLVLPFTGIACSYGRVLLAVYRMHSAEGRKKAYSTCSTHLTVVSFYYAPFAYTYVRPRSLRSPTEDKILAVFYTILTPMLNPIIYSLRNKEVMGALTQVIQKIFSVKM
Method in brief: as §1

[3] = biological target: T3, OR2L3 (Homo sapiens) (UniProt Q8NG85)
T3 sequence (whole entry): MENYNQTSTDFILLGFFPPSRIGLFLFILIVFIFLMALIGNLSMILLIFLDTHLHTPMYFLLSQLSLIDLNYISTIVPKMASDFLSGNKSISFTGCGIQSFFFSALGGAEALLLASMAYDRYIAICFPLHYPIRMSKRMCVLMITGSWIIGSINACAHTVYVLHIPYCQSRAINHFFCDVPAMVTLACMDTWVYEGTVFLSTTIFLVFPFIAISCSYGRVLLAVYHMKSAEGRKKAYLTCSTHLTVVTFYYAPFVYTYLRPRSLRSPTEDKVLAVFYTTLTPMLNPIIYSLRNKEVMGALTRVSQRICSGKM
Method in brief: as §1

[4] = biological target: T4, OR2L5 (Homo sapiens) (UniProt Q8NG80)
T4 sequence (whole entry): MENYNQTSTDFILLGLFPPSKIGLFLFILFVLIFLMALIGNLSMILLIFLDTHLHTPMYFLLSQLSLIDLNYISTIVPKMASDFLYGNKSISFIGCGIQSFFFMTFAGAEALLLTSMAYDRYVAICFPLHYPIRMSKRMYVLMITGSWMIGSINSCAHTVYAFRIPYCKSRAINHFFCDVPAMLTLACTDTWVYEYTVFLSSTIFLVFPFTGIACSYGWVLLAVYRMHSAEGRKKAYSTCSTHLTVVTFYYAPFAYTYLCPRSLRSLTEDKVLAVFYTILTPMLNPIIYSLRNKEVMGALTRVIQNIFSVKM
Method in brief: as §1

[5] = biological target: T5, OR2L8 (Homo sapiens) (UniProt Q8NGY9)
T5 sequence (whole entry): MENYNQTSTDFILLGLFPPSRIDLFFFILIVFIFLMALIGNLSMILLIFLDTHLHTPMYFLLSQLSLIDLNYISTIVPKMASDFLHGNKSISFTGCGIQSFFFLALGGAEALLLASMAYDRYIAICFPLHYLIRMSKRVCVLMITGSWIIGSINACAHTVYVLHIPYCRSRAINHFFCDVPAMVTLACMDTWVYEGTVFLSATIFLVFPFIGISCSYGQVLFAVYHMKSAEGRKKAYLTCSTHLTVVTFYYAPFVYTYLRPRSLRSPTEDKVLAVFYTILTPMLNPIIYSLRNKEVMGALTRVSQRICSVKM
Method in brief: as §1

[6] = biological target: T6, OR2M2 (Homo sapiens) (UniProt Q96R28)
T6 sequence (whole entry): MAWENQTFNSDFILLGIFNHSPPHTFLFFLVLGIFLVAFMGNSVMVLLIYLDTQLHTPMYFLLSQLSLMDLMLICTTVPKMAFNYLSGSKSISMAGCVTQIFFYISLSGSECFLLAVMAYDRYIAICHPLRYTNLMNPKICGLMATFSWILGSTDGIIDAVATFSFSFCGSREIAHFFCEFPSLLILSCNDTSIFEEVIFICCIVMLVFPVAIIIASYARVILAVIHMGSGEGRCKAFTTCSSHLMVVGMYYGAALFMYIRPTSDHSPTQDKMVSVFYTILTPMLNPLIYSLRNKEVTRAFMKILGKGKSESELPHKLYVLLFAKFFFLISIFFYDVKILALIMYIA
Method in brief: as §1

[7] = biological target: T7, OR2M3 (Homo sapiens) (UniProt Q8NG83)
T7 sequence (whole entry): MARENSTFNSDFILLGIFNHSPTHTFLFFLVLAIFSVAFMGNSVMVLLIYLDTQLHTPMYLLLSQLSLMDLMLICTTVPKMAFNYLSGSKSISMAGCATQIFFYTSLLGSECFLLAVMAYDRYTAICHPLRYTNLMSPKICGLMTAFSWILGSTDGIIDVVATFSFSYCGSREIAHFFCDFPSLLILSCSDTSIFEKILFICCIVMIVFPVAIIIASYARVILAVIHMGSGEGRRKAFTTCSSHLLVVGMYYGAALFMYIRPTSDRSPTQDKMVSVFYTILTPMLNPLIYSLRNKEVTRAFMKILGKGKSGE
Method in brief: as §1

[8] = test system: OR2M3 A216T
Method in brief: as §1

[9] = test system: OR2M3 A33G M144T
Method in brief: as §1

[10] = test system: OR2M3 A33G
Method in brief: as §1

Chain of OR2M3 A216T (as listed by the source, stated change not applied): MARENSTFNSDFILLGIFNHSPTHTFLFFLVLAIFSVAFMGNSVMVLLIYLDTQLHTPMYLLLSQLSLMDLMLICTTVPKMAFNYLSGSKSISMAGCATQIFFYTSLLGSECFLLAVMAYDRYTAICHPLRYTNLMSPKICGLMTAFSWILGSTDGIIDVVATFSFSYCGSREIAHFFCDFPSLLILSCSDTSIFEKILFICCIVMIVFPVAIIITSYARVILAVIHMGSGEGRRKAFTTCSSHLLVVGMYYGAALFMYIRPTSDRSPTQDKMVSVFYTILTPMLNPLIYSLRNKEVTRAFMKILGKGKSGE
Chain of OR2M3 A33G (as listed by the source, stated change not applied): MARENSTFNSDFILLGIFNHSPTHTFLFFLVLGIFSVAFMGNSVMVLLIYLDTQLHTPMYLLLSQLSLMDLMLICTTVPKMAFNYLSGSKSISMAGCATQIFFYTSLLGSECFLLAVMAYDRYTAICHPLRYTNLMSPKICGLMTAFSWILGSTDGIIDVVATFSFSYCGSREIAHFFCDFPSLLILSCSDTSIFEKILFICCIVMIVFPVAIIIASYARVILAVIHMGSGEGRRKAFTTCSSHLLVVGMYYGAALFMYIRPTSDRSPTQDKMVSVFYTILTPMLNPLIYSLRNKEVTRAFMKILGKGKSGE

Structure (SMILES): CCCCC(S)C(C)CO (stereo not drawn)
- odorant receptor agonist call [1]: inactive
- odorant receptor agonist call [2]: inactive
- odorant receptor agonist call [3]: inactive
- odorant receptor agonist call [4]: inactive
- odorant receptor agonist call [5]: inactive
- odorant receptor agonist call [6]: inactive
- odorant receptor agonist call [7]: inactive

Structure (SMILES): C=CCSC
- odorant receptor agonist call [7]: inactive

Structure (SMILES): CCC(=O)C(C)=O
- odorant receptor agonist call [7]: inactive

Structure (SMILES): CCC(C)C=O (stereo not drawn)
- odorant receptor agonist call [7]: inactive

Structure (SMILES): CC(=O)O
- odorant receptor agonist call [1]: inactive
- odorant receptor agonist call [7]: inactive

Structure (SMILES): CCCC(S)CCO (stereo not drawn)
- odorant receptor agonist call [7]: inactive

Structure (SMILES): CC1=C(O)C(=O)OC1C (stereo not drawn)
- odorant receptor agonist call [1]: inactive
- odorant receptor agonist call [2]: inactive
- odorant receptor agonist call [3]: inactive
- odorant receptor agonist call [4]: inactive
- odorant receptor agonist call [5]: inactive
- odorant receptor agonist call [6]: inactive
- odorant receptor agonist call [7]: inactive

Structure (SMILES): CCC(S)C(C)CO (stereo not drawn)
- odorant receptor agonist call [1]: inactive
- odorant receptor agonist call [2]: inactive
- odorant receptor agonist call [3]: inactive
- odorant receptor agonist call [4]: inactive
- odorant receptor agonist call [5]: inactive
- odorant receptor agonist call [6]: inactive
- odorant receptor agonist call [7]: active
- odorant receptor agonist call [8]: active
- odorant receptor agonist call [9]: inactive
- odorant receptor agonist call [10]: active

Structure (SMILES): Cc1occc1S
- odorant receptor agonist call [7]: inactive

Structure (SMILES): CCCC(O)CC(=O)OCC (stereo not drawn)
- odorant receptor agonist call [7]: inactive

Structure (SMILES): CC1CCCCCCCCCCCCC(=O)C1 (stereo not drawn)
- odorant receptor agonist call [1]: inactive
- odorant receptor agonist call [3]: inactive
- odorant receptor agonist call [4]: inactive
- odorant receptor agonist call [5]: inactive
- odorant receptor agonist call [6]: inactive
- odorant receptor agonist call [7]: inactive

Structure (SMILES): CCCCCCCCCC(=O)[O-].[H+]
- odorant receptor agonist call [7]: inactive

Structure (SMILES): CCCCC(C)CCC(=O)O (stereo not drawn)
- odorant receptor agonist call [7]: inactive

Structure (SMILES): CCCCCC=CC=O
- odorant receptor agonist call [7]: inactive

Structure (SMILES): CC(CO)CS (stereo not drawn)
- odorant receptor agonist call [1]: inactive
- odorant receptor agonist call [2]: inactive
- odorant receptor agonist call [3]: inactive
- odorant receptor agonist call [4]: inactive
- odorant receptor agonist call [5]: inactive
- odorant receptor agonist call [6]: inactive
- odorant receptor agonist call [7]: inactive

Structure (SMILES): CC(=O)c1c(C)c([N+](=O)[O-])c(C(C)(C)C)c([N+](=O)[O-])c1C
- odorant receptor agonist call [1]: inactive
- odorant receptor agonist call [3]: inactive
- odorant receptor agonist call [4]: inactive
- odorant receptor agonist call [5]: inactive
- odorant receptor agonist call [6]: inactive
- odorant receptor agonist call [7]: inactive

Structure (SMILES): C=C(C)C1CC=C(C)CC1 (stereo not drawn)
- odorant receptor agonist call [1]: inactive
- odorant receptor agonist call [7]: inactive

Structure (SMILES): CCc1ccc(O)cc1
- odorant receptor agonist call [7]: inactive

Structure (SMILES): CCCCC(=O)OCC
- odorant receptor agonist call [7]: inactive

Structure (SMILES): Cc1cccc(O)c1
- odorant receptor agonist call [7]: inactive

Structure (SMILES): Cc1occc(=O)c1O
- odorant receptor agonist call [7]: inactive

Structure (SMILES): CCCCC(=O)O
- odorant receptor agonist call [7]: inactive

Structure (SMILES): CCCCCCO
- odorant receptor agonist call [7]: inactive

Structure (SMILES): CC1=CCC2CC1C2(C)C (stereo not drawn)
- odorant receptor agonist call [1]: inactive
- odorant receptor agonist call [7]: inactive

Structure (SMILES): C=C1CCC2CC1C2(C)C (stereo not drawn)
- odorant receptor agonist call [1]: inactive
- odorant receptor agonist call [7]: inactive

Structure (SMILES): CCCCCC=CCCC=O
- odorant receptor agonist call [7]: inactive

Structure (SMILES): CCC(C)CO (stereo not drawn)
- odorant receptor agonist call [1]: inactive
- odorant receptor agonist call [7]: inactive

Structure (SMILES): CCCCCCCCCC(=O)OCC
- odorant receptor agonist call [1]: inactive
- odorant receptor agonist call [7]: inactive

Structure (SMILES): O=c1ccc2ccccc2o1
- odorant receptor agonist call [1]: inactive
- odorant receptor agonist call [7]: inactive

Structure (SMILES): COc1ccc2ccc(=O)oc2c1
- odorant receptor agonist call [7]: inactive

Structure (SMILES): CCCCCCCC(=O)OCC
- odorant receptor agonist call [1]: inactive
- odorant receptor agonist call [7]: inactive

Structure (SMILES): CCCCCCOC(C)=O
- odorant receptor agonist call [7]: inactive

Structure (SMILES): CC(C)=CCCC(C)=CCO
- odorant receptor agonist call [1]: inactive
- odorant receptor agonist call [7]: inactive

Structure (SMILES): CCC(=O)O
- odorant receptor agonist call [1]: inactive
- odorant receptor agonist call [7]: inactive

Structure (SMILES): CCCCCC(S)C(C)CO (stereo not drawn)
- odorant receptor agonist call [1]: inactive
- odorant receptor agonist call [2]: inactive
- odorant receptor agonist call [3]: inactive
- odorant receptor agonist call [4]: inactive
- odorant receptor agonist call [5]: inactive
- odorant receptor agonist call [6]: inactive
- odorant receptor agonist call [7]: inactive
